Measured values: ChEMBL document CHEMBL4152200, “Targeting the entrance channel of NNIBP: Discovery of diarylnicotinamide 1,4-disubstituted 1,2,3-triazoles as novel HIV-1 NNRTIs with high potency against wild-type and E138K mutant virus” (Eur J Med Chem, 2018)

Test system: not listed separately
Test: Selectivity index, ratio of CC50 for human MT4 cells to EC50 for wild-type HIV1 3B
Assay type: toxicity
Details: read-out: Ratio CC50/EC50
Procedure, shortened: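 Wild-type HIV-1 IIIB at 100–300 CCID50 added to MT-4 cells with compound, with mock-infected wells in parallel. MTT viability was read at day 5. […] SI = CC50/EC50.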
Cc1cccc(Cn2cc(CNC(=O)c3cnc(Nc4ccc(C#N)cc4)cc3Oc3c(C)cc(C)cc3C)nn2)c1 gave a selectivity ratio of 1070. CCOC(=O)CCn1cc(CNC(=O)c2cnc(Nc3ccc(C#N)cc3)cc2Oc2c(C)cc(C)cc2C)nn1 showed a selectivity ratio of 25. Cc1cc(C)c(Oc2cc(Nc3ccc(C#N)cc3)ncc2C(=O)NCc2cn(Cc3cccc(Cl)c3)nn2)c(C)c1 showed a selectivity ratio of 1800. Molecule Cc1ccc(Cn2cc(CNC(=O)c3cnc(Nc4ccc(C#N)cc4)cc3Oc3c(C)cc(C)cc3C)nn2)cc1 has a selectivity ratio of 990. Molecule COC(=O)Cn1cc(CNC(=O)c2cnc(Nc3ccc(C#N)cc3)cc2Oc2c(C)cc(C)cc2C)nn1 has a selectivity ratio of 8. CCOC(=O)Cn1cc(CNC(=O)c2cnc(Nc3ccc(C#N)cc3)cc2Oc2c(C)cc(C)cc2C)nn1 showed a selectivity ratio of 15.

Test system: Human immunodeficiency virus 1
Test: Antiviral activity against wild-type HIV-1 3B infected in human MT4 cells assessed as inhibition of viral replication after 5 days by MTT assay
Assay type: functional, organism-based
Details: Human immunodeficiency virus 1, 3B, MT4, 120 h
Cc1cccc(Cn2cc(CNC(=O)c3cnc(Nc4ccc(C#N)cc4)cc3Oc3c(C)cc(C)cc3C)nn2)c1 showed an EC50 of 0.106 µM. Work on CCOC(=O)CCn1cc(CNC(=O)c2cnc(Nc3ccc(C#N)cc3)cc2Oc2c(C)cc(C)cc2C)nn1 yielded an EC50 of 0.847 µM. For Cc1cc(C)c(Oc2cc(Nc3ccc(C#N)cc3)ncc2C(=O)NCc2cn(Cc3cccc(Cl)c3)nn2)c(C)c1, the EC50 was 0.104 µM. Molecule Cc1ccc(Cn2cc(CNC(=O)c3cnc(Nc4ccc(C#N)cc4)cc3Oc3c(C)cc(C)cc3C)nn2)cc1 has an EC50 of 0.167 µM. Work on COC(=O)Cn1cc(CNC(=O)c2cnc(Nc3ccc(C#N)cc3)cc2Oc2c(C)cc(C)cc2C)nn1 yielded an EC50 of 1.77 µM. CCOC(=O)Cn1cc(CNC(=O)c2cnc(Nc3ccc(C#N)cc3)cc2Oc2c(C)cc(C)cc2C)nn1 gave an EC50 of 0.653 µM.

Test system: Human immunodeficiency virus 1
Test: Antiviral activity against HIV-1 RES056 harboring reverse transcriptase K103N/Y181C double mutant infected in human MT4 cells assessed as inhibition of viral replication after 5 days by MTT assay
Assay type: functional, organism-based
Details: Human immunodeficiency virus 1, RES056, MT4, 120 h
Cc1cccc(Cn2cc(CNC(=O)c3cnc(Nc4ccc(C#N)cc4)cc3Oc3c(C)cc(C)cc3C)nn2)c1 showed an EC50 greater than 114 µM. Molecule CCOC(=O)CCn1cc(CNC(=O)c2cnc(Nc3ccc(C#N)cc3)cc2Oc2c(C)cc(C)cc2C)nn1 has an EC50 greater than 21.5 µM. Work on Cc1cc(C)c(Oc2cc(Nc3ccc(C#N)cc3)ncc2C(=O)NCc2cn(Cc3cccc(Cl)c3)nn2)c(C)c1 yielded an EC50 greater than 187 µM. Work on Cc1ccc(Cn2cc(CNC(=O)c3cnc(Nc4ccc(C#N)cc4)cc3Oc3c(C)cc(C)cc3C)nn2)cc1 yielded an EC50 greater than 165 µM. In the case of COC(=O)Cn1cc(CNC(=O)c2cnc(Nc3ccc(C#N)cc3)cc2Oc2c(C)cc(C)cc2C)nn1, the EC50 is reported as greater than 13.8 µM. For CCOC(=O)Cn1cc(CNC(=O)c2cnc(Nc3ccc(C#N)cc3)cc2Oc2c(C)cc(C)cc2C)nn1, the EC50 was greater than 9.53 µM.

Test system: not listed separately
Test: Selectivity index, ratio of CC50 for human MT4 cells to EC50 for HIV-1 RES056 harboring reverse transcriptase K103N/Y181C double mutant infected in human MT4 cells
Assay type: toxicity, cell-based
Details: read-out: Ratio CC50/EC50
Procedure, shortened: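 SI is CC₅₀ divided by EC₅₀, both by MTT after 5 days in MT-4 cells. CC₅₀ comes from mock-infected cultures run in parallel and is the concentration reducing their viability by 50%. EC₅₀ comes from cultures infected with the given mutant strain at 100–300 CCID₅₀.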
Molecule Cc1cccc(Cn2cc(CNC(=O)c3cnc(Nc4ccc(C#N)cc4)cc3Oc3c(C)cc(C)cc3C)nn2)c1 has a selectivity ratio of less than 1. CCOC(=O)CCn1cc(CNC(=O)c2cnc(Nc3ccc(C#N)cc3)cc2Oc2c(C)cc(C)cc2C)nn1 showed a selectivity ratio of less than 1. Molecule Cc1cc(C)c(Oc2cc(Nc3ccc(C#N)cc3)ncc2C(=O)NCc2cn(Cc3cccc(Cl)c3)nn2)c(C)c1 has a selectivity ratio of less than 1. Work on Cc1ccc(Cn2cc(CNC(=O)c3cnc(Nc4ccc(C#N)cc4)cc3Oc3c(C)cc(C)cc3C)nn2)cc1 yielded a selectivity ratio of less than 1. For COC(=O)Cn1cc(CNC(=O)c2cnc(Nc3ccc(C#N)cc3)cc2Oc2c(C)cc(C)cc2C)nn1, the selectivity ratio was less than 1. CCOC(=O)Cn1cc(CNC(=O)c2cnc(Nc3ccc(C#N)cc3)cc2Oc2c(C)cc(C)cc2C)nn1 showed a selectivity ratio of less than 1.

Test system: MT4
Test: Cytotoxicity against human MT4 cells assessed as decrease in cell viability after 5 days by MTT assay
Assay type: cell-based
Details: mt4, 120 h
Procedure, shortened: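 Mock-infected MT-4 cells, exponentially growing, seeded with compound in culture medium without virus; run in parallel with the antiviral assay. Viability read spectrophotometrically by MTT reduction five days later.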
Cc1cccc(Cn2cc(CNC(=O)c3cnc(Nc4ccc(C#N)cc4)cc3Oc3c(C)cc(C)cc3C)nn2)c1 gave a CC50 of 114 µM. With CCOC(=O)CCn1cc(CNC(=O)c2cnc(Nc3ccc(C#N)cc3)cc2Oc2c(C)cc(C)cc2C)nn1 the CC50 was 21.5 µM. In the case of Cc1cc(C)c(Oc2cc(Nc3ccc(C#N)cc3)ncc2C(=O)NCc2cn(Cc3cccc(Cl)c3)nn2)c(C)c1, the CC50 is reported as 187 µM. In the case of Cc1ccc(Cn2cc(CNC(=O)c3cnc(Nc4ccc(C#N)cc4)cc3Oc3c(C)cc(C)cc3C)nn2)cc1, the CC50 is reported as 165 µM. COC(=O)Cn1cc(CNC(=O)c2cnc(Nc3ccc(C#N)cc3)cc2Oc2c(C)cc(C)cc2C)nn1 showed a CC50 of 13.8 µM. With CCOC(=O)Cn1cc(CNC(=O)c2cnc(Nc3ccc(C#N)cc3)cc2Oc2c(C)cc(C)cc2C)nn1 the CC50 was 9.53 µM.
